Assay outcomes from PubChem.
An excerpt weighted towards active compounds, which were near 2.2% of everything screened.
UBC13 inh: blocks human UBC13 polyubiquitin chain formation; P61088; TR-FRET; inhibition, % at 20 µM; 330,000 tested, 0.47% active; AID 485273; in the data active means inhibition above about 45%, passing the limit was not always enough
Target sequence (P61088 whole entry, looked up): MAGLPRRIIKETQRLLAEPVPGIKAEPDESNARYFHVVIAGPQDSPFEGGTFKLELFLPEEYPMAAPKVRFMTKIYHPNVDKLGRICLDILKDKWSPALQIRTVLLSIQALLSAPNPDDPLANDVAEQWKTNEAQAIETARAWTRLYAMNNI
Apaf-1 inh: human Apaf-1 inhibition; O14727; reconstituted apoptosome caspase-3 activity, DEVD-Rh110 fluorescence; inhibition, % at 20 µM; 330,000 tested, 0.71% active; active means inhibition of at least 40% at 20 µM;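 further: plate controls were DMSO wells for no effect and DEVD-CHO caspase inhibitor wells for full effect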
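System: Apoptosome proteins | Medium: Hepes pH 7.5 with detergent and BSA | Also added: Cytochrome c trigger plus (Z-DEVD)2-Rh110 caspase-3 substrate | Incubation: 30 min compound preincubation, 50 min activation, room temperature | Detection: Rhodamine 110 fluorescence at Ex 480/Em 540 nm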
UBC9 SUMO inh: SUMOylation inhibition; inhibition, % at 35 µM; P63279; HTRF SUMOylation assay, SAE1/SAE2 + UBC9, in vitro; AID 2006; 290,000 tested, 0.36% active; in the data active means inhibition above about 50%, passing the limit was not always enough
Target sequence (P63279 whole entry, looked up): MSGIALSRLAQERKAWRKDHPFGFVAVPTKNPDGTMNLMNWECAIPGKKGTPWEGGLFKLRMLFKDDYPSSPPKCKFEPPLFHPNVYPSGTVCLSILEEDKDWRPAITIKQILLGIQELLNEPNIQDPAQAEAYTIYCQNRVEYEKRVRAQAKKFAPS
Rin1-Abl PPI inh: inhibitors of human Rin1-Abl protein interaction. P00519+Q13671. TR-FRET Rin1/Abl binding, biochemical. inhibition, % at 7.35 µM. 360,000 tested, 0.4% active; in the data active means inhibition above about 5%, passing the limit was not always enough
GSTO1 counter: GSTO1 inhibition, counter-screen for RBBP9 inhibitors. P78417. recombinant GSTO1, activity-based probe fluorescence polarization. inhibition, % at 5.96 µM. 300,000 tested, 1.1% active;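 active means inhibition above the campaign mean inhibition plus 3 SD, cut at about 35% in these data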;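 further: 0% = GSTO1-1 with DMSO and 100% = wells lacking GSTO1-1 enzyme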
Target sequence (P78417 whole entry, looked up): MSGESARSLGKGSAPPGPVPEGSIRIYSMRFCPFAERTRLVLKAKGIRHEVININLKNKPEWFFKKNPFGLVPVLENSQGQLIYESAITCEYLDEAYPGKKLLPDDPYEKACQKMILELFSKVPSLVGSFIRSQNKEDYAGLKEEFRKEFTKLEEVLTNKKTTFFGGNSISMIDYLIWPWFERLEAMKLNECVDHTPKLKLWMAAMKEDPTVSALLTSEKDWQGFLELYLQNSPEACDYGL
PAD4 inh: inhibitors of human PAD4; Q9UM07; recombinant PAD4, RCA probe fluorescence polarization; inhibition, % at 6.36 µM; 330,000 tested, 0.41% active; AID 485272;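 active means percent inhibition above a cutoff equal to the mean of all tested compounds plus 3 SD, cut at about 15% in these data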;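 further: 0% = PAD4 with RCA probe and DMSO and 100% = probe without PAD4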
GSTO1 inh conf: GSTO1 (human) inhibition, confirmation; shares compounds with GSTO1 counter; recombinant GSTO1, probe fluorescence polarization; inhibition, % at 5.96 µM; 2,400 tested, 54% active;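 active means inhibition above the primary screen's cutoff, its mean inhibition plus 3 SD, cut at about 35% in these data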;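 further: loss of polarization as inhibitors block binding of rhodamine sulfonate ester activity probe; 0% = GSTO1 with DMSO and 100% = wells lacking GSTO1 enzyme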
Numbers without * were called inactive; i = inactive; ? = inconclusive; / = not tested or not shown.

SMILES	UBC13 inh	Apaf-1 inh	UBC9 SUMO inh	Rin1-Abl PPI inh	GSTO1 counter	PAD4 inh	GSTO1 inh conf
COc1cc2ccccc2cc1C(=O)N1CCc2ccccc21	-2	24	/	2	/	/	/
COC(=O)CCC(=O)OC1(C)C(=O)C2=CN(CCN3CCOCC3)C(c3ccc(OC)cc3)=CC2=C(Br)C1=O (centres undefined)	-69	86*	34	/	56*	0	65*
COc1cc(/C=C2/S/C(=N/S(=O)(=O)c3ccccc3)NC2=O)c([N+](=O)[O-])cc1OC	-13	14	-2	0	41*	-15	32
c1csc(C2Nc3cccc4cccc(c34)N2)c1	-53	18	31	5	44*	-2	21
CC(C)NC(=O)Nc1ccc2c(c1)C(=O)N([C@@H](C)CO)C[C@@H](C)[C@@H](CN(C)S(=O)(=O)c1ccc(F)cc1)O2	-21	6	/	2	/	3	/
CC(C)CNc1ncnc2c1sc1nc(N3CCOCC3)c3c(c12)CC(C)(C)OC3	11	20	4	-1	7	0	/
Cc1noc(C)c1NC(=O)N(C)C[C@@H]1Oc2c(NC(=O)c3ccncc3)cccc2C(=O)N([C@H](C)CO)C[C@@H]1C	0	1	/	-1	/	1	/
O=C(NCC1CCCO1)NC1(C(F)(F)F)Oc2ccccc2O1 (centres undefined)	5	5	18	2	52*	-4	5
COCCNC(=O)/C(C#N)=C\c1ccc(CNC(=O)C(=O)Nc2ccc(C)c(C)c2)o1	-3	-8	20	3	2	2	/
CCCCCCCC(=O)N1CCN(c2cc3c(cc2F)c(=O)c(C(=O)O)cn3CC)CC1	40	32	5	4	/	/	/
COc1ccc(-c2sc3ccc(OC)cc3c2-c2ccc(OCCN3CCOCC3)cc2)cc1	/	29	/	4	/	0	/
COc1cc(CNc2ccc(O)cc2)cc(Br)c1OCc1ccccc1	2	20	99	2	53*	10	1
Clc1ccc(-c2ccnc3nc(N4CCOCC4)nn23)c(Cl)c1	/	/	/	-1	/	/	/
COc1cc(C2CC(c3cccs3)=NN2C(=O)CCl)ccc1OC(F)F (centres undefined)	5	23	7	0	94*	2	97*
CCOC(=O)C/C(N)=N/NC(=O)c1ccc(Cl)cc1Cl	2	-1	-20	-2	62*	-3	5
COc1ccc(CCNC(=O)c2c[nH]c3ccccc3c2=O)cc1OC	-20	5	15	1	2	0	/
Cn1nc(-c2ccc(Cl)cc2)nc2c(=O)n(C)c(=O)nc1-2	-121	99*	-16	/	91*	75*	92*
COC(=O)N(C)C[C@@H]1OCc2cnnn2CCCC(=O)N([C@H](C)CO)C[C@@H]1C	/	/	/	-2	/	/	/
CC1CC(=O)c2c(cc3c(-c4c(O)cc(O)c5c(O)c6c(cc45)OC(C)CC6=O)c(O)cc(O)c3c2O)O1 (centres undefined)	-45	62*	?	9	62*	12	73*
CCN1c2cccc3cccc(c23)S1(=O)=O	11	-10	22	-4	-2	-3	/
Oc1ccc(CCc2ccccn2)cc1	/	/	/	3	/	/	/
CC(=O)c1cccc(N(C(=O)Cn2nnc3ccccc32)C(C(=O)NC2CCCCC2)c2cn(C)nc2C)c1 (centres undefined)	-6	1	5	2	2	-2	/
N/C(=N\OC(=O)c1ccc([N+](=O)[O-])cc1)c1cccnc1	-8	0	3	1	0	2	/
C/C(=N\NS(=O)(=O)c1ccc(Cl)c([N+](=O)[O-])c1)c1ccc(C)o1	0	-1	26	-1	49*	2	27
Brc1ccc(C2Nc3cccc4cccc(c34)N2)o1	-37	10	92	1	54*	5	8
SMILES	UBC13 inh	Apaf-1 inh	UBC9 SUMO inh	Rin1-Abl PPI inh	GSTO1 counter	PAD4 inh	GSTO1 inh conf
Cc1ccc(OC(=O)N(C)C[C@@H]2OCc3cn(nn3)CCCC(=O)N([C@@H](C)CO)C[C@H]2C)cc1	/	/	/	5	/	/	/
COC(=O)c1ccccc1NC(=O)c1ccccc1SC	1	11	18	0	66*	-2	6
Clc1cccc(Cl)c1C1Nc2cccc3cccc(c23)N1	-26	25	56*	3	47*	2	9
O=[N+]([O-])c1ccccc1N/N=C/c1cccc(O)c1O	-33	-2	18	-3	49*	1	8
CCn1c(CSc2nnc(-c3cccnc3)n2-c2ccccc2C)nc2cc(C(=O)O)ccc21	-13	5	17	/	69*	53*	59*
O=[N+]([O-])c1ccc(-c2ccc(S(=O)(=O)NCCN3CCCC3)cc2)cc1	15	15	20	-2	6	4	/
O=C(COC(=O)c1ccco1)NC1CCCC1	-2	5	-3	0	-2	-2	/
CC(=O)Nc1ccc(NC(=O)Cn2cnc(S(=O)(=O)N3CCOCC3)c2)cc1	-4	-6	15	-5	1	0	/
CC(C)CC1Nc2ccc(C(=O)NCc3ccc4c(c3)OCO4)cc2NC1=O (centres undefined)	2	15	2	0	45*	6	32
Cc1ccc(S(=O)(=O)N(C)C)cc1NC(=O)C(C)OC(=O)CC1CC2CCC1C2 (centres undefined)	/	/	/	0	/	/	/
CS(=O)(=O)c1ccc2c(c1)sc1nc(=O)c(/C=C3/C=CC(=O)C(O)=C3)c(N)n12	-85	-23	34	2	44*	-5	32
O=C1CCCC2=C1C(c1ccco1)Nc1ccc3ccccc3c12 (centres undefined)	0	15	27	0	38*	0	15
Cc1ccc(CN=Cc2[nH]c3ccc(Br)c(Cl)c3c2O)cc1	-36	36	29	1	52*	-17	6
CN(C)c1ccc(N=Cc2ccco2)cc1	-15	16	-42	-4	73*	21*	5
NC(=O)c1ccc(N=C2C(=O)Nc3ccc([N+](=O)[O-])cc32)cc1	-55	56*	63	1	71*	-2	30
Cc1cc(NC(=O)COC(=O)COc2ccc(C(=O)c3ccccc3)cc2)no1	2	-8	-4	1	7	3	/
Cc1cc(O)c(C(C)C)cc1N=Cc1ccccc1O	-2	36	37	0	54*	-7	4
Cc1cnc(C2OCCO2)c2cccc([N+](=O)[O-])c12	/	/	/	-6	/	/	/
CCCCn1nnnc1C(c1cc2ccccc2o1)N1CCN(C/C=C/c2ccccc2)CC1 (centres undefined)	/	/	/	4	/	/	/
COc1ccc2[nH]cc(C(=O)CCl)c2c1	8	-6	15	-1	83*	4	100*
CCN(CC)C(=O)[C@H]1C[C@H](CC(=O)NCCCN(C)C)C(=O)N2CCc3c([nH]c4cc(-c5ccco5)ccc34)[C@]12C	/	35	/	0	/	-7	/
COc1ccc(-c2nc3cc(C)c(Br)c(C)n3c2CC(C)(C)C)cc1OC	/	/	/	3	/	/	/
O=C1C=C(NCCN2CCOCC2)C(=O)c2cnccc21	/	/	84*	/	84*	41*	82*
